Measurements from ChEMBL document CHEMBL1134236, “Anti-MRSA cephems. Part 1: C-3 substituted thiopyridinium derivatives” (Bioorg Med Chem Lett, 2001).
Values after ≈ are worked out from the molar mass of the structure shown.

Legend:
Staphylococcus aureus [1] = experiment: Minimum inhibitory concentration against methicillin-resistant Staphylococcus aureus (MRSA) A27223 in the presence of 50% calf serum.; format: functional
Summary of the method: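 NCCLS broth MIC in Mueller-Hinton broth with 2% NaCl plus 50% calf serum. Inoculum about 5×10⁵ CFU/mL, incubated at 35 °C for 24 h. Read as the lowest concentration with no visible growth.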

Staphylococcus aureus [2] = experiment: Dose required for protective activity against methicillin-resistant Staphylococcus aureus (MRSA) A27223 in mouse following i.m. administration.; details: im, read-out: PD50
Staphylococcus aureus [3] = experiment: Minimum inhibitory concentration against methicillin-resistant Staphylococcus aureus (MRSA) A27223; format: functional
Summary of the method: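 Broth microdilution per NCCLS in Mueller-Hinton broth with 2% NaCl. Inoculum about 5×10⁵ CFU/mL, incubated at 35 °C for 24 h. MIC is the lowest drug concentration that inhibits all visible growth.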

Streptococcus pneumoniae [4] = experiment: Minimum inhibitory concentration against Streptococcus pneumoniae / Pen.I A27881; format: functional
Summary of the method: (§1)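 Broth dilution MIC under standard NCCLS-recommended conditions. The MIC was read as the lowest drug concentration giving no visible growth. Where the line states it, 50% calf serum was added.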

[5] = Concentration required for the inhibitory activity against PBP2a
Streptococcus pneumoniae [6] = experiment: Minimum inhibitory concentration against penicillin resistant Streptococcus pneumoniae A28272; format: functional
Staphylococcus aureus [7] = experiment: Minimum inhibitory concentration against Staphylococcus aureus / + 50% calf serum A27223; format: functional
Summary of the method: (§2)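 Broth MIC under NCCLS standard conditions in Mueller-Hinton broth plus 2% NaCl. Inoculum was about 5×10⁵ CFU/mL, incubated at 35 °C for 24 h. The endpoint was the lowest drug concentration inhibiting all visible growth. Where the line states it, 50% calf serum was added.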

Staphylococcus aureus [8] = experiment: Minimum inhibitory concentration against Staphylococcus aureus / Homo MR A27223; format: functional; summary of the method: as §2
Streptococcus pyogenes = experiment: Minimum inhibitory concentration against Streptococcus pyogenes Todd Hewitt A9604; format: functional; summary of the method: as §1
[9] = test system: Staphylococcus epidermidis; experiment: Minimum inhibitory concentration against Staphylococcus epidermidis A24548; format: functional; summary of the method: as §1
[10] = test system: Staphylococcus haemolyticus; experiment: Minimum inhibitory concentration against Staphylococcus haemolyticus / Homo MR A27229; format: functional; summary of the method: as §1
Staphylococcus aureus [11] = experiment: Minimum inhibitory concentration against Staphylococcus aureus / Pen.- A9497; format: functional; summary of the method: as §1
[12] = test system: Staphylococcus haemolyticus; experiment: Minimum inhibitory concentration against Staphylococcus haemolyticus A21638; format: functional; summary of the method: as §1
Staphylococcus aureus [13] = experiment: Minimum inhibitory concentration against Staphylococcus aureus / Homo MR A27621; format: functional; summary of the method: as §2
[14] = test system: Staphylococcus epidermidis; experiment: Minimum inhibitory concentration against Staphylococcus epidermidis / Imipenem A27368; format: functional; summary of the method: as §1
Staphylococcus aureus [15] = experiment: Minimum inhibitory concentration against Staphylococcus aureus / MR. P- A27225; format: functional; summary of the method: as §2
Staphylococcus aureus [16] = experiment: Minimum inhibitory concentration against Staphylococcus aureus A9606 with 50% calf serum; format: functional; summary of the method: as §1
Staphylococcus aureus [17] = experiment: Minimum inhibitory concentration against Staphylococcus aureus / Hetero MR A27218; format: functional; summary of the method: as §2
Staphylococcus aureus [18] = experiment: Concentration required for 90% inhibitory activity against methicillin-resistant Staphylococcus aureus; format: functional
Summary of the method: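 Panel of 58 MRSA strains tested by NCCLS broth method in Mueller-Hinton broth with 2% NaCl. Inoculum about 5×10⁵ CFU/mL, 35 °C for 24 h. MICs read as no visible growth, and MIC90 derived across the panel.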

Enterococcus faecalis [19] = experiment: Minimum inhibitory concentration against Enterococcus faecalis A20688 with 50% calf serum; format: functional; summary of the method: as §1
Enterococcus faecalis [20] = experiment: Minimum inhibitory concentration against Enterococcus faecalis A20688; format: functional; summary of the method: as §1
Staphylococcus aureus [21] = experiment: Minimum inhibitory concentration against Staphylococcus aureus A20241 /MS/Pen.; format: functional; summary of the method: as §1
Enterococcus faecium [22] = experiment: Minimum inhibitory concentration against Enterococcus faecium A24885; format: functional; summary of the method: as §1
[23] = test system: Staphylococcus epidermidis; experiment: Minimum inhibitory concentration against Staphylococcus epidermidis / MR A25783; format: functional; summary of the method: as §1
Staphylococcus aureus [24] = experiment: Minimum inhibitory concentration against Staphylococcus aureus A27218 with 50% calf serum; format: functional; summary of the method: as §2
Staphylococcus aureus [25] = experiment: Minimum inhibitory concentration against Staphylococcus aureus / Homo MR A27226; format: functional; summary of the method: as §2
Enterococcus faecium [26] = experiment: Minimum inhibitory concentration against Enterococcus faecium Amp. R. Vanco. S A28156; format: functional; summary of the method: as §1
Staphylococcus aureus [27] = experiment: Minimum inhibitory concentration against Staphylococcus aureus / Homo MR A27295; format: functional; summary of the method: as §2
Staphylococcus aureus [28] = experiment: Minimum inhibitory concentration against Staphylococcus aureus / Hetero MR A27217; format: functional; summary of the method: as §2
Staphylococcus aureus [29] = experiment: Minimum inhibitory concentration against Staphylococcus aureus / Pen.+ A9606; format: functional; summary of the method: as §1

For `Cc1cc(SCC2=C(C(=O)[O-])N3C(=O)[C@@H](NC(=O)CSc4cc(Cl)ccc4Cl)[C@H]3SC2)cc(CCC(=O)O)[n+]1CCc1cccs1`, the MIC (Staphylococcus aureus [1]) was 8 µg/mL, the ED50 (Staphylococcus aureus [2]) was > 23 mg/kg and the MIC (Staphylococcus aureus [3]) was 4 µg/mL (≈ 5.41 µM).

Work on `NCCC[n+]1ccc(SCC2=C(C(=O)O)N3C(=O)[C@@H](NC(=O)CSc4cc(Cl)ccc4Cl)[C@H]3SC2)cc1CCCC(=O)O.O=C(O)C(F)(F)F.O=C([O-])C(F)(F)F` yielded an MIC (Streptococcus pneumoniae [4]) of 0.007 µg/mL, an IC50 [5] of 3.4 µM and an MIC (Streptococcus pneumoniae [6]) of 0.06 µg/mL. It also gave an MIC (Staphylococcus aureus [7]) of 2 µg/mL, an MIC (Staphylococcus aureus [8]) of 0.5 µg/mL and an MIC (Streptococcus pyogenes) of 0.0005 µg/mL. It also gave an MIC [9] of 0.015 µg/mL, an MIC [10] of 1 µg/mL and an MIC (Staphylococcus aureus [11]) of 0.001 µg/mL. It also gave an MIC (Staphylococcus aureus [1]) of 4 µg/mL, an MIC [12] of 0.03 µg/mL and an MIC (Staphylococcus aureus [13]) of 0.5 µg/mL. The MIC [14] was 0.125 µg/mL, the MIC (Staphylococcus aureus [15]) was 0.5 µg/mL and the MIC (Staphylococcus aureus [16]) was 0.25 µg/mL. The MIC (Staphylococcus aureus [17]) was 0.5 µg/mL, the MIC90 (Staphylococcus aureus [18]) was 4 µg/mL and the MIC (Enterococcus faecalis [19]) was 1 µg/mL. It also gave an MIC (Enterococcus faecalis [20]) of 0.25 µg/mL, an MIC (Staphylococcus aureus [21]) of 0.06 µg/mL and an MIC (Enterococcus faecium [22]) of 1 µg/mL. The ED50 (Staphylococcus aureus [2]) was 5.1 mg/kg, the MIC [23] was 0.03 µg/mL and the MIC (Staphylococcus aureus [24]) was 0.5 µg/mL. The MIC (Staphylococcus aureus [25]) was 0.25 µg/mL, the MIC (Enterococcus faecium [26]) was 32 µg/mL and the MIC (Staphylococcus aureus [27]) was 1 µg/mL. The MIC (Staphylococcus aureus [28]) was 0.25 µg/mL, the MIC (Staphylococcus aureus [29]) was 0.06 µg/mL and the MIC (Staphylococcus aureus [3]) was 0.5 µg/mL.

In the case of `Cc1cc(SCC2=C(C(=O)[O-])N3C(=O)[C@@H](NC(=O)CSc4cc(Cl)ccc4Cl)[C@H]3SC2)cc(CCC(=O)O)[n+]1Cc1cccs1`, the MIC (Staphylococcus aureus [1]) is reported as 8 µg/mL, the ED50 (Staphylococcus aureus [2]) is reported as > 23 mg/kg and the MIC (Staphylococcus aureus [3]) is reported as 4 µg/mL (≈ 5.52 µM).

With `Cc1cc(SCC2=C(C(=O)[O-])N3C(=O)[C@@H](NC(=O)CSc4cc(Cl)ccc4Cl)[C@H]3SC2)cc(CCC(=O)O)[n+]1C[C@@H](O)[C@H](O)[C@@H](O)C(O)O` the MIC (Staphylococcus aureus [1]) was 16 µg/mL, the ED50 (Staphylococcus aureus [2]) was > 20 mg/kg and the MIC (Staphylococcus aureus [3]) was 8 µg/mL (≈ 10.3 µM).

`Cl.NCCC[n+]1ccc(SCC2=C(C(=O)O)N3C(=O)[C@@H](NC(=O)CSc4cc(Cl)ccc4Cl)[C@H]3SC2)cc1.[Cl-]` showed an IC50 [5] of 1.2 µM, an MIC (Staphylococcus aureus [1]) of 2 µg/mL and an MIC90 (Staphylococcus aureus [18]) of 2 µg/mL. For the same compound, the ED50 (Staphylococcus aureus [2]) was 1.4 mg/kg and the MIC (Staphylococcus aureus [3]) was 0.125 µg/mL.

In the case of `CSCCC[n+]1c(C)cc(SCC2=C(C(=O)[O-])N3C(=O)[C@@H](NC(=O)CSc4cc(Cl)ccc4Cl)[C@H]3SC2)cc1CCC(=O)O`, the MIC (Staphylococcus aureus [1]) is reported as 4 µg/mL, the ED50 (Staphylococcus aureus [2]) is reported as > 25 mg/kg and the MIC (Staphylococcus aureus [3]) is reported as 2 µg/mL (≈ 2.79 µM).

With `C=CCCc1cc(SCC2=C(C(=O)[O-])N3C(=O)[C@@H](NC(=O)CSc4cc(Cl)ccc4Cl)[C@H]3SC2)cc(C)[n+]1CC[C@@H](O)C(=O)O` the MIC (Staphylococcus aureus [1]) was 8 µg/mL, the ED50 (Staphylococcus aureus [2]) was 19.2 mg/kg and the MIC (Staphylococcus aureus [3]) was 4 µg/mL (≈ 5.61 µM).

In the case of `Cc1cc(SCC2=C(C(=O)O)N3C(=O)[C@@H](NC(=O)CSc4cc(Cl)ccc4Cl)[C@H]3SC2)cc(CCC(=O)O)[n+]1CCCN.O=C(O)C(F)(F)F.O=C([O-])C(F)(F)F`, the MIC (Streptococcus pneumoniae [4]) is reported as 0.06 µg/mL, the MIC (Streptococcus pneumoniae [6]) is reported as 0.25 µg/mL and the MIC (Staphylococcus aureus [7]) is reported as 4 µg/mL. The MIC (Staphylococcus aureus [8]) was 1 µg/mL, the MIC (Streptococcus pyogenes) was 0.0005 µg/mL and the MIC [9] was 0.03 µg/mL. For the same compound, the MIC [10] was 2 µg/mL, the MIC (Staphylococcus aureus [11]) was 0.007 µg/mL and the MIC (Staphylococcus aureus [1]) was 4 µg/mL. It also gave an MIC [12] of 0.125 µg/mL, an MIC (Staphylococcus aureus [13]) of 1 µg/mL and an MIC [14] of 0.5 µg/mL. It also gave an MIC (Staphylococcus aureus [15]) of 0.5 µg/mL, an MIC (Staphylococcus aureus [16]) of 0.25 µg/mL and an MIC (Staphylococcus aureus [17]) of 0.5 µg/mL. For the same compound, the MIC (Enterococcus faecalis [19]) was 4 µg/mL, the MIC (Enterococcus faecalis [20]) was 0.5 µg/mL and the MIC (Staphylococcus aureus [21]) was 0.25 µg/mL. The MIC (Enterococcus faecium [22]) was 2 µg/mL, the ED50 (Staphylococcus aureus [2]) was 2.5 mg/kg and the MIC [23] was 0.25 µg/mL. The MIC (Staphylococcus aureus [24]) was 1 µg/mL, the MIC (Staphylococcus aureus [25]) was 0.5 µg/mL and the MIC (Enterococcus faecium [26]) was 64 µg/mL. It also gave an MIC (Staphylococcus aureus [27]) of 2 µg/mL, an MIC (Staphylococcus aureus [28]) of 0.5 µg/mL and an MIC (Staphylococcus aureus [29]) of 0.125 µg/mL. The MIC (Staphylococcus aureus [3]; Staphylococcus aureus, read-out: MIC) was 1 µg/mL.

Compound `C[n+]1ccc(SCC2=C(C(=O)[O-])N3C(=O)[C@@H](NC(=O)CSc4cc(Cl)ccc4Cl)[C@H]3SC2)cc1CCCC(=O)O` has an MIC (Staphylococcus aureus [1]) of 8 µg/mL, an ED50 (Staphylococcus aureus [2]) of 5.2 mg/kg and an MIC (Staphylococcus aureus [3]) of 4 µg/mL (≈ 6.22 µM).
